Test system: MS2 coat protein
Assay: apparent Kd, MS2 coat protein; higher = weaker binding; RNA-MaP array; FMN 200 µM where present
Procedure, shortened: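 Green signal from SNAP-549-labelled MS2 coat protein was normalised to red-channel RNA signal and to the median Fmax of control clusters. The protein was titrated from 0.7 or 1.5 nM, doubling to 3 µM, without and then with constant ligand, over designs transcribed by stalled E. coli RNA polymerase on Illumina sequencing-chip clusters, in 100 mM Tris-HCl pH 7.5, 80 mM KCl, 4 mM MgCl2, BSA, DTT, yeast tRNA and Tween-20. The apparent Kd is the median of filtered per-cluster binding-curve fits.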

[1] = designed as: OFF switch for flavin mononucleotide, no ligand
[2] = ligand present: flavin mononucleotide, designed as: OFF switch for flavin mononucleotide
[3] = designed as: ON switch for flavin mononucleotide, no ligand
[4] = ligand present: flavin mononucleotide, designed as: ON switch for flavin mononucleotide

Sequence	apparent Kd [1] [nM]	apparent Kd [2] [nM]	apparent Kd [3] [nM]	apparent Kd [4] [nM]
CGGGAGUCAGGAUAUACGGUCAUGUCGCCAGAUGUCAUGGUACAUGAGGAUCACCCAUGUAGAAGGGAGGAGAU	75.7	136		
GCCAUCGCAUGAGGAUAUGGCACCGUUUCGGUGCCAGAAGGCAUGUCAUAAGACAUGAGGAUCACCCAUGUGAAUAAGAUGGCA			360	38.5
CACAAGAAAGUCGAAGGUUGAAGUAGAAGGACUAUAACAUGACAUGAGGAUCACCCAUGUGCCAAGUAGGAUAUGCUUUAAUCG	7.7	7.38		
UUUGGGUGGCUGGAGGAUAUUCUAGUGGUUACAUGAGGAUCACCCAUGUGUCGCGCGGUUCGCGAGGAGAAGGCUGGCGGCCGUU			166	46.2
GGUAGCAACACAGGAUAUGCUAUCCUUUGGGUAGCAGAAGGGUGAAACAUGAGGAUCACCCAUGUGCUGCCAGGGCGUGAGCCC			1800	136
ACAUACAUUCGAGGAUAUCGGUGAACAAAUUAACGAGAAGGCGAUAUAAGUUUUAAUCUUAUGAACAUGAGGAUCACCCAUGUA			26.4	24.3
CAUGUCCUCACAGGAUAUGCAAUGUAUUUCAUUGCAGAAGGGUGAACACAUGAGGAUCACCCAUGUGGACAUGAUAUAUUUAAG			529	63.4
UAUAAGCUAGGAUAUACUAACGAAACUAAUGCAUAUAUAUAACAUGAGGAUCACCCAUGUAGAAGGAGCAGAAU	25.5	23		
CAAGUGUCAGGAUAUACAUGAGGAUCACCCAUGUGUCUUUGUGAUCGUAGGGUGCACCGUAGAAGGGACACUCC	70.4	127		
AGGCGACAUGAGGAUCACCCAUGUGAGGAUAUCGAACUCUACUGUUGUGAGAGUAAGGCGAGAAGGCACACAGU	22.7	25.3		
UUGCUCAAUUGGGCAGGAACCUCACAUGAGGAUCACCCAUGUCAGGAUAUCCUAGUUUGGACGUAGGAGAAGGGACAGAGUAUC	157	152		
UUGGACGUCGUACGAUAUGUAGGAUAUUCCUACAUGAGGAUCACCCAUGUUGACAUGGAAGAAGGACAGAAGGACGAUGUCCAU			151	5.61
ACACAUGAGGAUCACCCAUGUAGCUGGCGUCUGCGCCAGCCACAGGAUAUACGGCUACACAAGCCGUAGAAGGGUGAUAAACAC			62.9	27.2
AAAAAACAUGAGGAUCACCCAUGUAAAAAAAUGGGAGGAUAUACAAAAACAAAAAAAAAAGUAGAAGGCCUGAAAA			387	63.8
CUGAGCUGAGGAUAUACAUGAGGAUCACCCAUGUGGGCCUGCGAGGUUACUUGCACAUGUAGAAGGCAGUUCGG	136	17.2		
UAGUGCGUUAGAGGAUAUUCUAAAUAAAAUAAUAAGACAUGAGGAUCACCCAUGUAUGUACAUGGGAAGAAGGCUGAUGUGCUA			573	42.9
GCCAUCACGUGAGGAUAUGCUCCCGUUUCGGGAGCAGAAGGCAUGUCAUAAGACAUGAGGAUCACCCAUGUAGUUAAGAUGGCA			317	12
CUCUUGGCAGGAUAUGCUCUCUUAGACAUGAGGAUCACCCAUGUGUUCAUUCUUUCUUUUGCAGAAGGGCCUUAAC	87.1	82.8		
GCUGCGUACGUAGGAUAUACAUGAGGAUCACCCAUGUAACUCGGACUCUAAGCGGGUGCGCGCAUGUAGAAGGACGGGCGAGCC	33.3	57.2		
GUCAGCUCGUGAGGAUAUACAACACUACUUCGGCAGUGUAUUAAGAUCACAUGAGGAUCACCCAUGUAGAAGGCACGAGCUGAU	14	228		
GCCUUAUCGGUCAGGAUAUACACCCGCCAGUUGUUGUAGAAGGGACAUGAGGAUCACCCAUGUACAUUACAUUG	21.2	33.8		
ACGCUUUGGGAGAAGGUACUUUAAAUUUUUUCCACAUGAGGAUCACCCAUGUAAGGAUAUCCCAUCGUUAAAUAUUCUACAGCA	8.4	7.06		
CUCUUGUGAGGAUAUCAGUAGUAAAAAAAUAAAAUUACUACUGAGAAGGCACAUGAGGAUCACCCAUGUGACUU	26.2	30.5		
AUCAGCUCGUCAGGAUAUACGUCACUGCGUGAGCAGUGUGGUAAGAUCACAUGAGGAUCACCCAUGUAGAAGGGACGAGCUGAU	13.6	271		
CAGCAUCAUGUAGGAUAUGCGUGGCGAAGCUAUGCAGAAGGACAUGAGGAUCACCCAUGUCUUACUGUGCGUACACAGUUGCUG	6.87	11.3		
UCAUACAUGACAUGACAUGACAUGAGGAUCACCCAUGUUUACAAGGAUAUGUACAUGAAACAUGUACAGAAGGUGUAUUGGACU	42.4	150		
AGUCGGAGCAGAGGAUAUACAUGAGGAUCACCCAUGUAAUAAAGUGAAGCUUGGAAACAGGCAAUGUAGAAGGCUGCUCCGACA	11.3	68.6		
AUACUCAUGUAAGGAUAUGCAGCCGAAACGGCUGCAGAAGGUACUAUAAUACAUGAGGAUCACCCAUGUCGAAAUAAAAUAGUU			201	47.9

Sequence	apparent Kd [1] [nM]	apparent Kd [2] [nM]	apparent Kd [3] [nM]	apparent Kd [4] [nM]
CCUGUCAGAGGAUAUGCAUCAGGGCUAUCCUCUAUCGCAGAACAUGAGGAUCACCCAUGUAGAAGGCUGUCAAA	29.9	23.6		
GCCAUUGCAUGAGGAUAUGCUCCCGUUUCGGGAGCAGAAGGCAUGUCAUAAGACAUGAGGAUCACCCAUGUAGUUAAGAUGGCA			398	15.2
CAUUAAUUCAUUAUAGUAAUUAUACAGGAUAUGUUACAUGAGGAUCACCCAUGUAUUCAUGGUAAACAGAAGGGUAAUACUAGA	12.3	22.4		
UUCCUCAUAACAUGAGGAUCACCCAUGUAUUAAUAGAUAACUGAGGAUAUACUAAUAAUGUUUAUGUAGAAGGCAGAUACAGAU	49.6	106		
GAUACACAUGAGGAUCACCCAUGUGAGGAUAUGCGUACGUUGUCCGUAGGCGACGUGCGCAGAAGGCGCAAGGU	83.2	95.3		
UUACUCAUGUAAGGAUAUGCAGCCGUUUCGGUUGCAGAAGGUACUAUAAUACAUGAGGAUCACCCAUGUCUUUUUAAUUUAGAC			78.4	39.6
UAAGACUAGCAUUGGUAUCUCCACAUGAGGAUCACCCAUGUCUAGGAUAUGAGCAGCAAAGCUGCUUAGAAGGAGACGCUAGUC	8.47	12.6		
AUUAUGUAAGGAUAUCUUACAUGUGACUUCGGUCACUGUUAAGAGAAGGUACAUGAGGAUCACCCAUGUAGAAC	18.7	28.7		
AAAAGACAUGAGGAUCACCCAUGUUAGGAUAUCGUGCAGAAAAAAAAAAAAAACUGCACGAGAAGGAACAAGGA	73.5	88.5		
GGACAUUUACAGAAGGGCAAGCUCGAAAGCGGAGAACGCGAACGAGCUUGCAGGAUAUGUUGAACAUGAGGAUCACCCAUGUCU				7.08
GCUCCGCACUAGAAGGGUGACAUGAGGAUCACCCAUGUGCACUUCCGCUCUUAGCGGAAAGUGCCACAGGAUAUAGUGUGGAGU			31.8	113
AUUUAAAUGUCAGGAUAUGUUAGUUUAUACUUAGUAGAAGGGAUAAUUAUACUCAAGUACAUGAGGAUCACCCAUGUUAAAUCA			21	18.5
ACGGUGGUCACAGGAUAUCCAGCCCGCGUGCCUGGAGAAGGGUGACUCAGAACCACAUGAGGAUCACCCAUGUGCCUUGCCGUA			140	33.4
AAUAAACUCACAGGAUAUAGCAUAGGUCGCGUGAACUUACAGACGACUAUGCUAGAAGGGUGACCACAUGAGGAUCACCCAUGU			880	186
GUAUGACAAAGUCAUACCGCUUUGACAUGAGGAUCACCCAUGUAGGAUAUAUUAAUCAAAGAUUAAUAGAAGGACAUGUUUCUU	43.7	114		
UGUUUGUGAGGAUAUCCAAUAUAUGACAUGAGGAUCACCCAUGUUUCCACUCGUACCUCCGGAGAAGGCACUGCGU	29.1	26		
ACAUGAUAUGUAGGAUAUCACAUUAAUUGUUUUAUAAUUGUAUUUAGGAUUUGAGAAGGACAUUUACAUGAGGAUCACCCAUGU	15.8	11.3		
AGCAUGUGAGGAUAUGCGGACUCCGGUAAAGCUGGAGUCCAGUAGAAGGCACAUGAGGAUCACCCAUGUGAUAA	85.6	106		
GACUUGUCAGGAUAUCUUACAUUUGCAUCUUAGUUACCAUUGGAGAAGGGACAUGAGGAUCACCCAUGUUUGGU	35.1	34.4		
AGUCGGCGAGGAUAUACAUGAGGAUCACCCAUGUGAUAUAGUGCACGCGUACGUGUACGUAGAAGGCGCUGACA	13.3	40.1		
GCGUUACAUGAGGAUCACCCAUGUGAGGAUAUGGUGCGGUACUGUCCUGUCGCGUACUCCAGAAGGCACGGGUG	150	85.3		
UCAGGCUUCGAGAAGGACAUGAAUCGUAGCAUUGCUACGAUCAUAGAUACAUGAGGAUCACCCAUGUAGGAUAUCGGAGUCUGC	5.8	5.87		
UGGUACUAGGGAGGAUAUGGGAAGAUACAUGAGGAUCACCCAUGUUUAAGAAUGCCGAGAGGCAAGUAGAAGGCCCUAGUACCU			781	97.5
CCCUCACAUGAGGAUCACCCAUGUCAGGAUAUUCGAACGGUGUGUUUUUGGCCAGUUGGAAGAAGGGACAUAAA	29.7	117		
GUGGUGCAUAUACGUGGAUGUACAUGAGGAUCACCCAUGUAAGAGGAUAUGCGGAUACUAGCUCAGCAGAAGGCUUACAAAUGC	9.75	27.5		
AGAAACUACGAGAAGGACAUGAGAACCUUCAAUUACAUGAGGAUCACCCAUGUAGGAUAUCGUAGUUUCAGGAUCGUGAGAUCA	12.7	86		
CGUAGGAUCCAGAAGGCAUGAACAUGAGGAUCACCCAUGUGAAAACACAUGAGGAUAUGGAUCCUACGAAAAGUGCGAAAGCAC			5.4	4.66
